Results taken from ChEMBL document CHEMBL1131767, “Substituted coumarins as esterase-sensitive prodrug moieties with improved release rates” (Bioorg Med Chem Lett, 1999).

Key:
[1] = Compound was evaluated for the half life; type: ADME
Summary of the method: (§1)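 Porcine liver esterase (PLE), about 1 unit/mL, incubated with the model prodrug in 0.05 M phosphate buffer at pH 7.4 and 37 ± 0.5 °C. Amine release was followed by UV. The pseudo-first-order rate constant (kobs, min⁻¹) and the half-life (min) are reported.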

[2] = species on record: Sus scrofa; experiment: Pseudo first order rate constant to release model amine drug after esterase catalyzed hydrolysis at an enzyme concentration of 1 unit/mL; summary of the method: as §1

Structure (SMILES) | half-life [1] | K obs x10e2 [2]
CC(=O)Oc1ccccc1/C=C\C(=O)N(C)Cc1ccccc1 | 32.5 min | 2.13 min⁻¹
CCN(CC)C(=O)/C=C\c1ccccc1OC(C)=O | 188 min | 0.37 min⁻¹
CC(=O)Oc1c(C)ccc(C)c1/C=C\C(=O)N(C)Cc1ccccc1 | 4.8 min | 14.4 min⁻¹

Continued, values first:

half-life [1] | K obs x10e2 [2] | Structure (SMILES)
6.3 min | 11 min⁻¹ | CC(=O)Oc1cc(C)cc(C)c1/C=C\C(=O)N(C)Cc1ccccc1
11.4 min | 6.1 min⁻¹ | CCN(CC)C(=O)/C=C\c1c(C)ccc(C)c1OC(C)=O
18.8 min | 3.7 min⁻¹ | CCN(CC)C(=O)/C=C\c1c(C)cc(C)cc1OC(C)=O
